Results on three compounds are retold here after ChEMBL document CHEMBL4251654, “Structure-based design of human immuno- and constitutive proteasomes inhibitors” (Eur J Med Chem, 2018).

Active and inactive are the calls of the source. The calls are words filed in the database; no cut-off is given here. Where only a bound is given, the exact number is not on record here.

Proteasome Macropain subunit (Homo sapiens), sequence (P49721 whole entry): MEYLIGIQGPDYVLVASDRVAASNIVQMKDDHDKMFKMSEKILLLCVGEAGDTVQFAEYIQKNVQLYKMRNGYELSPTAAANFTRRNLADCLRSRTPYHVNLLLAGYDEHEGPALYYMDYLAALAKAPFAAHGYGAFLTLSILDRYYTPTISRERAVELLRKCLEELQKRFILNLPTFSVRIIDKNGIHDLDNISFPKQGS

In one assay the target is T1, Proteasome Macropain subunit MB1 (Homo sapiens, UniProt P28074).
T1 sequence (P28074 whole entry): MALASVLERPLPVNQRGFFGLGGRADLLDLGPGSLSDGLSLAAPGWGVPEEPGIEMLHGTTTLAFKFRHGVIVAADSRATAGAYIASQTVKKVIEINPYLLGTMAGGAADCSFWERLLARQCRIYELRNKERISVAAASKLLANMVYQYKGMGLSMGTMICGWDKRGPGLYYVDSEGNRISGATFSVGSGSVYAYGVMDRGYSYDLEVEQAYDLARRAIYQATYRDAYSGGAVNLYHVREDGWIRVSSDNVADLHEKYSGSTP
Kind of assay: Inhibition of human 20S constitutive proteasome beta-5 using Suc-LLVY-AMC as substrate incubated for 15 mins measured for 45 mins by fluorescence assay. A digest of the protocol: (§1)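 Human 20S cCP or iCP (0.3 nM) was exposed to compound (0.001-50 μM) for 15 min in pH 8 buffer of 20 mM Tris-HCl, 10% glycerol, 0.01% SDS, 2% DMSO. Suc-LLVY-AMC at 20 μM followed. Fluorescence (ex 360/em 460 nm) was read 45 min at 37 °C versus untreated enzyme.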
For the compound `C[C@H](NC(=O)[C@H](Cc1ccc(OCc2ccccc2)cc1)NC(=O)OC(C)(C)C)C(=O)N[C@@H](C[C@@]1(O)C(=O)N(C)c2ccccc21)C(=O)NCc1ccccc1`, the IC50 was 6.8 µM.
In turn, `C[C@H](NC(=O)OCc1ccccc1)C(=O)N[C@@H](C[C@]1(O)C(=O)Nc2ccccc21)C(=O)NCc1ccccc1` showed an IC50 of 5.1 µM.

The next assay deals with T2, Proteasome subunit beta type-8 (Homo sapiens, UniProt P28062).
T2 sequence (P28062 whole entry): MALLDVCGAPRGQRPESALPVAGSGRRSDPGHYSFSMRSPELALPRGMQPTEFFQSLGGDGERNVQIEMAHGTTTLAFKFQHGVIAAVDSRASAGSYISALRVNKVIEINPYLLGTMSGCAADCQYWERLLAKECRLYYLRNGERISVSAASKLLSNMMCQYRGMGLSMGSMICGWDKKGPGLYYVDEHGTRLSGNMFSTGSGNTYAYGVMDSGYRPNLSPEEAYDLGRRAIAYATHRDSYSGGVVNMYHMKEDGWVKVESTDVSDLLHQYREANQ
Kind of assay: Inhibition of human 20S immunoproteasome beta-5 using Suc-LLVY-AMC as substrate incubated for 15 mins measured for 45 mins by fluorescence assay. The gist of the method: as §1
As to `C[C@H](NC(=O)[C@H](Cc1ccc(OCc2ccccc2)cc1)NC(=O)OC(C)(C)C)C(=O)N[C@@H](C[C@@]1(O)C(=O)N(C)c2ccccc21)C(=O)NCc1ccccc1`, the IC50 is 6.1 µM. In other words, the single-digit micromolar range.
Compound `C[C@H](NC(=O)OCc1ccccc1)C(=O)N[C@@H](C[C@]1(O)C(=O)Nc2ccccc21)C(=O)NCc1ccccc1` had an IC50 of 3.96 µM.

Another assay deals with T3, Proteasome Macropain subunit MB1 (Homo sapiens) (UniProt P28074).
T3 sequence (whole entry): T1 sequence (P28074 whole entry)
Kind of assay: Inhibition of human 20S constitutive proteasome beta-5 at 50 uM using Suc-LLVY-AMC as substrate incubated for 15 mins measured for 45 mins by fluorescence assay relative to control. A digest of the protocol: as §1
Consider `C[C@H](NC(=O)[C@H](Cc1ccc(OCc2ccccc2)cc1)NC(=O)OC(C)(C)C)C(=O)N[C@@H](C[C@]1(O)C(=O)Nc2ccccc21)C(=O)NCCC(=O)O`, for which the inhibition worked out at 18%.
`C[C@H](NC(=O)[C@H](Cc1ccc(OCc2ccccc2)cc1)NC(=O)OC(C)(C)C)C(=O)N[C@@H](C[C@@]1(O)C(=O)N(C)c2ccccc21)C(=O)NCc1ccccc1` gave an inhibition of more than 85%.
In turn, `C[C@H](NC(=O)OCc1ccccc1)C(=O)N[C@@H](C[C@]1(O)C(=O)Nc2ccccc21)C(=O)NCc1ccccc1` yielded an inhibition of more than 85%.

The target in another assay is T4, Proteasome subunit beta type-8 (Homo sapiens) (UniProt P28062).
T4 sequence (whole entry): T2 sequence (P28062 whole entry)
Put plainly: Inhibition of human 20S immunoproteasome beta-5 at 50 uM using Suc-LLVY-AMC as substrate incubated for 15 mins measured for 45 mins by fluorescence assay relative to control. The gist of the method:
as §1
Take `C[C@H](NC(=O)[C@H](Cc1ccc(OCc2ccccc2)cc1)NC(=O)OC(C)(C)C)C(=O)N[C@@H](C[C@]1(O)C(=O)Nc2ccccc21)C(=O)NCCC(=O)O`: the inhibition stood at 14%.
With `C[C@H](NC(=O)[C@H](Cc1ccc(OCc2ccccc2)cc1)NC(=O)OC(C)(C)C)C(=O)N[C@@H](C[C@@]1(O)C(=O)N(C)c2ccccc21)C(=O)NCc1ccccc1`, the inhibition is more than 85%.
The same measure, in the same setting: the result for `C[C@H](NC(=O)OCc1ccccc1)C(=O)N[C@@H](C[C@]1(O)C(=O)Nc2ccccc21)C(=O)NCc1ccccc1` reads more than 85%.

The target in another assay is T5, Proteasome subunit beta type-9 (Homo sapiens, UniProt P28065).
T5 sequence (P28065 whole entry): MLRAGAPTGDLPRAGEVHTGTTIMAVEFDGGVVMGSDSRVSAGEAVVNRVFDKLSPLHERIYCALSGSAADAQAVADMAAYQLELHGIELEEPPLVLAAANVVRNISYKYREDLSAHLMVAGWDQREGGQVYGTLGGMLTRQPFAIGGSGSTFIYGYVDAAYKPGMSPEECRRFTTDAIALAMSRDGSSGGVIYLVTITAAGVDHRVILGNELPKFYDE
Put plainly: Inhibition of human 20S immunoproteasome beta-1 using Ac-PAL-AMC as substrate incubated for 15 mins measured for 45 mins by fluorescence assay. The gist of the method: (§2)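 Human 20S immunoproteasome (0.3 nM) was given 15 min with compound (0.001-50 μM) in pH 8 buffer of 20 mM Tris-HCl, 10% glycerol, 0.01% SDS, 2% DMSO. Ac-PAL-AMC at 50 μM was the substrate. Fluorescence (ex 360/em 460 nm) was followed 45 min at 37 °C relative to control.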
Turning to `C[C@H](NC(=O)[C@H](Cc1ccc(OCc2ccccc2)cc1)NC(=O)OC(C)(C)C)C(=O)N[C@@H](C[C@@]1(O)C(=O)N(C)c2ccccc21)C(=O)NCc1ccccc1`, the IC50 was 8.9 µM. That is a single-digit micromolar value.
The same measure, in the same setting: in the case of `C[C@H](NC(=O)OCc1ccccc1)C(=O)N[C@@H](C[C@]1(O)C(=O)Nc2ccccc21)C(=O)NCc1ccccc1` it was 45 µM.

The target of another assay is T6, Proteasome component C5 (Homo sapiens) (UniProt P20618).
T6 sequence (whole entry): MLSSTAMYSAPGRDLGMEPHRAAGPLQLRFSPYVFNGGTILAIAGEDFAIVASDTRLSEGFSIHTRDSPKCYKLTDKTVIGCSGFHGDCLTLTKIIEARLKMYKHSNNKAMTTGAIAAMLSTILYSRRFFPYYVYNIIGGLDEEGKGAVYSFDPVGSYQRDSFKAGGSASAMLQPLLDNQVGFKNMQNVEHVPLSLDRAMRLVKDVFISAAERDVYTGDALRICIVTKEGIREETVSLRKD
Put plainly: Inhibition of human 20S constitutive proteasome beta-1 at 50 uM using Z-LLE-betaNA as substrate incubated for 15 mins measured for 45 mins by fluorescence assay relative to control. A digest of the protocol: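 Human 20S constitutive proteasome, 0.3 nM, was preincubated 15 min with compound (0.001-50 μM) in pH 8 Tris-HCl 20 mM, 10% glycerol, 0.01% SDS, 2% DMSO. Z-LLE-βNA at 50 μM was added. βNA fluorescence (ex 340/em 404 nm) was monitored 45 min at 37 °C against an untreated control.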
For the compound `C[C@H](NC(=O)[C@H](Cc1ccc(OCc2ccccc2)cc1)NC(=O)OC(C)(C)C)C(=O)N[C@@H](C[C@]1(O)C(=O)Nc2ccccc21)C(=O)NCCC(=O)O`, the inhibition was found to be 19%.
The same measure, in the same setting: the result for `C[C@H](NC(=O)[C@H](Cc1ccc(OCc2ccccc2)cc1)NC(=O)OC(C)(C)C)C(=O)N[C@@H](C[C@@]1(O)C(=O)N(C)c2ccccc21)C(=O)NCc1ccccc1` reads more than 85%.
The same measure, in the same setting: the result for `C[C@H](NC(=O)OCc1ccccc1)C(=O)N[C@@H](C[C@]1(O)C(=O)Nc2ccccc21)C(=O)NCc1ccccc1` reads “inactive”.

For the next assay, the target named is T7, Proteasome subunit beta type-9 (Homo sapiens) (UniProt P28065).
T7 sequence (whole entry): T5 sequence (P28065 whole entry)
Put plainly: Inhibition of human 20S immunoproteasome beta-1 at 50 uM using Ac-PAL-AMC as substrate incubated for 15 mins measured for 45 mins by fluorescence assay relative to control. The gist of the method: as §2
The compound `C[C@H](NC(=O)[C@H](Cc1ccc(OCc2ccccc2)cc1)NC(=O)OC(C)(C)C)C(=O)N[C@@H](C[C@]1(O)C(=O)Nc2ccccc21)C(=O)NCCC(=O)O` had an inhibition of 17%.
Same read-out and setting: the result for `C[C@H](NC(=O)[C@H](Cc1ccc(OCc2ccccc2)cc1)NC(=O)OC(C)(C)C)C(=O)N[C@@H](C[C@@]1(O)C(=O)N(C)c2ccccc21)C(=O)NCc1ccccc1` reads more than 85%.
For the compound `C[C@H](NC(=O)OCc1ccccc1)C(=O)N[C@@H](C[C@]1(O)C(=O)Nc2ccccc21)C(=O)NCc1ccccc1`, the inhibition is more than 85%.

A further assay has as its target T8, Proteasome subunit beta type-10 (Homo sapiens, UniProt P40306).
T8 sequence (P40306 whole entry): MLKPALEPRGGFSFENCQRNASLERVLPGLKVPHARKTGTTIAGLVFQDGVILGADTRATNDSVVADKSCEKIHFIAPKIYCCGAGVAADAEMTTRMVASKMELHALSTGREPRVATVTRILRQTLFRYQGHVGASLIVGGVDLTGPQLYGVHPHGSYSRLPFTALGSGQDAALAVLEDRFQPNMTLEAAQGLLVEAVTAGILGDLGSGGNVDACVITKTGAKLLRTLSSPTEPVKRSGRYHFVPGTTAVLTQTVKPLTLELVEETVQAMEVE
Kind of assay: Inhibition of human 20S immunoproteasome beta-2 using BocLRR-AMC as substrate incubated for 15 mins measured for 45 mins by fluorescence assay.
In turn, `C[C@H](NC(=O)[C@H](Cc1ccc(OCc2ccccc2)cc1)NC(=O)OC(C)(C)C)C(=O)N[C@@H](C[C@]1(O)C(=O)Nc2ccccc21)C(=O)NCCC(=O)O` returned an IC50 of 22 µM.

A further assay has as its target Proteasome Macropain subunit (Homo sapiens) (UniProt P49721). Put plainly: Inhibition of human 20S constitutive proteasome beta-2 at 50 uM using BocLRR-AMC as substrate incubated for 15 mins measured for 45 mins by fluorescence assay relative to control. A digest of the protocol: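 Purified human 20S proteasome (cCP or iCP), 0.3 nM, preincubated 15 min with compound (0.001-50 μM) in pH 8 buffer of 20 mM Tris-HCl, 10% glycerol, 0.005% Triton X-100, 2% DMSO. Then Boc-LRR-AMC at 50 μM was added. AMC fluorescence (ex 360/em 460 nm) was followed 45 min at 37 °C. Activity is relative to an untreated control.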
`C[C@H](NC(=O)[C@H](Cc1ccc(OCc2ccccc2)cc1)NC(=O)OC(C)(C)C)C(=O)N[C@@H](C[C@]1(O)C(=O)Nc2ccccc21)C(=O)NCCC(=O)O` displayed an inhibition of more than 85%.
Same read-out and setting: in the case of `C[C@H](NC(=O)[C@H](Cc1ccc(OCc2ccccc2)cc1)NC(=O)OC(C)(C)C)C(=O)N[C@@H](C[C@@]1(O)C(=O)N(C)c2ccccc21)C(=O)NCc1ccccc1` it was 56%; in that of `C[C@H](NC(=O)OCc1ccccc1)C(=O)N[C@@H](C[C@]1(O)C(=O)Nc2ccccc21)C(=O)NCc1ccccc1`, “inactive”.

The next assay addresses T9, Proteasome subunit beta type-10 (Homo sapiens) (UniProt P40306).
T9 sequence (whole entry): T8 sequence (P40306 whole entry)
Kind of assay: Inhibition of human 20S immunoproteasome beta-2 at 50 uM using BocLRR-AMC as substrate incubated for 15 mins measured for 45 mins by fluorescence assay relative to control.
For `C[C@H](NC(=O)[C@H](Cc1ccc(OCc2ccccc2)cc1)NC(=O)OC(C)(C)C)C(=O)N[C@@H](C[C@]1(O)C(=O)Nc2ccccc21)C(=O)NCCC(=O)O`, the inhibition was more than 85%.
In turn, `C[C@H](NC(=O)[C@H](Cc1ccc(OCc2ccccc2)cc1)NC(=O)OC(C)(C)C)C(=O)N[C@@H](C[C@@]1(O)C(=O)N(C)c2ccccc21)C(=O)NCc1ccccc1` yielded an inhibition of 18%.
The same measure, in the same setting: the result for `C[C@H](NC(=O)OCc1ccccc1)C(=O)N[C@@H](C[C@]1(O)C(=O)Nc2ccccc21)C(=O)NCc1ccccc1` reads “inactive”.

Usually IC50 stands for the concentration that inhibits the measured activity by half. A lower IC50 goes with greater potency. For orientation: inhibition means the relative decrease from the control value, in per cent.
